Rows were chosen to be rich in hits. Some 2.7% of all compounds tested hit in one or more screens of this group.
ABCB1 inh = human ABCB1 inhibition, ABCG2 as counter-screen. P08183. CCRF-Adr cells, JC-1 efflux, flow cytometry. inhibition, % at 6.6 µM. 190,000 tested, 0.067% active; in the data active means inhibition above about 40%;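 further: 0% = vehicle and 100% = reference inhibitor; higher value means more JC-1 retained so stronger ABCB1 efflux block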
ABCG2 block = human ABCG2 inhibition, ABCB1 as counter-screen | inhibition, % at 6.6 µM | IgMXP3 cells, JC-1 efflux, flow cytometry | AID 1325 | 190,000 tested, 0.1% active | Q9UNQ0;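 active means inhibition above 80%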;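 further: 0% = DMSO and 100% = nicardipine control wells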
Target sequence (Q9UNQ0 whole entry, looked up): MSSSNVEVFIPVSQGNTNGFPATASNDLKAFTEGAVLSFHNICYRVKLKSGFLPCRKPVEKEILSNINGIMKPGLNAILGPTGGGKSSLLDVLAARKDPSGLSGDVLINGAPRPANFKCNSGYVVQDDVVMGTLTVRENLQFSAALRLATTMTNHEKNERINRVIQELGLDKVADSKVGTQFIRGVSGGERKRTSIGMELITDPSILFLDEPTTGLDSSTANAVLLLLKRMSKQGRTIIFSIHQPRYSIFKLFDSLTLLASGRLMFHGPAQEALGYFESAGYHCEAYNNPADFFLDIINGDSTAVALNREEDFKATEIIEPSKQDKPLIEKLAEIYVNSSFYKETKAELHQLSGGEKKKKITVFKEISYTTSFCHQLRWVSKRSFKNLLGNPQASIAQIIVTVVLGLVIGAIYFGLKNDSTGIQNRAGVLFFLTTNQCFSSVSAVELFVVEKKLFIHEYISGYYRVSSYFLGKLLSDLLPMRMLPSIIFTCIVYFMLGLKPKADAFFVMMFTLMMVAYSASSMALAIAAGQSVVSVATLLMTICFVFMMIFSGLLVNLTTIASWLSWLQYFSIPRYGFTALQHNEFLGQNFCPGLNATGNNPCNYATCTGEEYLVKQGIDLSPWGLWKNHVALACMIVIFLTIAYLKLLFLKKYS
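System: two drug-resistant human cell lines, ABCG2 and ABCB1; controls: nicardipine high and DMSO low controls; times: 10 min exposure at 25 °C with rotation, no wash; detection: flow cytometry of retained JC-1 fluorescence; read-out basis: percent efflux inhibition, scaled nicardipine 100% to DMSO 0%; doses: one concentration, 6.6 µM final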
Measles CPE = protection of cells from measles virus; Measles virus-infected cells, CPE protection, absorbance; 140,000 tested, 1.5% active; protection (pct of control), % at 4 µM; in the data active means protection mostly above about 24%, no sharp cut-off; inactive means mostly below about 26%
FLuc inh counter = counter-screen for luciferase assay inhibitors: firefly luciferase inhibition. P08659. ATPLite firefly luciferase biochemical luminescence, 10 min. inhibition, % at 10 µM. 200,000 tested, 1.5% active. AID 1006;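 active means inhibition above about 50% when tested at 10 µM, limit read from the data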
Redox H2O2 prof = compounds producing H2O2 with reducing agent – biochemical, NIH compound library profiling, artefact control for MLSCN library redox annotation, primary screen | DTT-dependent redox cycling H2O2, phenol red/HRP absorbance; 100% = 100 µM peroxide control, 0% = buffer | activation, % at 10 µM | 200,000 tested, 0.03% active | AID 878;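 active means activation of at least 50% relative to the plate's high and low controls in the primary single-dose screen; inactive means activation below 50%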;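 further: compound incubated with DTT at 0.8 mM final as the reducing agent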
FLuc act counter = firefly luciferase counter-screen for stimulation assays. ATPlite luciferase biochemical, luminescence, 10 min; 0 = ATP-free wells, 1 = DMSO control. activation factor at 10 µM. AID 1027. 200,000 tested, under 10 active. P08659;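 active means luciferase activation factor, scaled between plate controls, of at least 2 with compound at 10 µM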
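Assay system: Luciferase/luciferin detection reagent, cell-free biochemical luciferase assay / Read-out: luciferase activation / Benchmarks: No-ATP low control, compound-free enzyme-plus-ATP high control / Medium: PBS buffer for ATP / Detection: luminescence measurement of luciferase light output / Schedule: 10 min at ambient temperature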
* marks the source's active call; other numbers are inactive results; . = no result given.

SMILES | ABCB1 inh | ABCG2 block | Measles CPE | FLuc inh counter | Redox H2O2 prof | FLuc act counter
Cn1nnnc1SCc1csc(Nc2ccccc2)n1 | 0.1 | 0.6 | 9.1 | 1.2 | 1.9 | 1
CN(C)c1ccc(/C=c2\sc3n(c2=O)CCCN=3)cc1 | 0.2 | 0.7 | 5.6 | 83.5* | -0.4 | 0.2
Cc1ccc(Nc2nc(C)cs2)cc1 | 0.7 | 3.3 | . | 54.1* | 3.7 | 0.5
O=C(/C=C/c1ccc(Cl)cc1Cl)Nc1cccc(S(=O)(=O)NC2=NCCCCC2)c1 | -0.3 | -1.4 | 8.8 | 55.3* | 0.2 | 0.4
c1ccc(-c2cn3c4c(sc3n2)CCCC4)cc1 | 1.1 | 8.3 | 3.8 | 94.9* | -1.1 | 0.1
O=C(Nc1ccc2c(c1)OCO2)Nc1ccccn1 | 0.4 | 8.1 | . | 50.0* | 0.5 | 0.5
COC(=O)Nc1nnc(/C=C/c2ccc(OC)cc2)s1 | -0.5 | -0.8 | 26.6 | 51.8* | 0.5 | 0.5
CCc1ccc(OCC(=O)NC(NC(=S)Nc2ccccc2OC)C(Cl)(Cl)Cl)cc1 (configuration not stated) | 0.4 | 16.8 | 42.9* | -4.7 | 0.6 | 1
CCOCCCNC(=S)NNC(=O)CCn1nc(C)c(Br)c1C | -0.2 | -0.3 | 39.4* | -8.2 | -1.8 | 1.1
CCOc1ccc(-n2c(SCC(=O)Nc3ccc4c(c3)OCO4)nc3ccccc3c2=O)cc1 | 3.3 | 8.3 | 45.4* | -5.6 | 2.4 | 1.1
O=C(CN1C(=O)c2cccc3cccc(c23)C1=O)N1CCN(Cc2ccc3c(c2)OCO3)CC1 | 0.2 | 0.0 | 2.6 | -9.3 | -0.5 | 1.1
FC(F)(F)c1nc(N2CCCC2)ncc1-c1nnnn1-c1ccccc1 | 0.9 | 2.5 | 62.4* | -7.5 | -4.0 | 1.1
CCOc1ccc(/C(O)=C2/C(=O)C(=O)N(CC3CCCO3)C2c2ccc(C)o2)cc1 (configuration not stated) | 1.6 | 5.6 | 46.1* | -3.8 | 0.3 | 1
O=C(Nc1ccc2c(c1)OCCO2)c1ccccn1 | 0.1 | 0.2 | . | 93.0* | -0.3 | 0.1
Cc1ccc(Nc2nc(CSc3nnc(-c4ccccc4)n3C)cs2)cc1 | 1.4 | 4.3 | 28.6 | 85.8* | 0.0 | 0.1
NC(=O)CC(NC(=O)OCc1ccccc1)C(=O)O (configuration not stated) | -0.2 | -0.7 | 23.5 | -4.7 | 1.2 | 1
O=C(C1CCCN(S(=O)(=O)c2cccc3nonc23)C1)N1CCN(c2ccccc2)CC1 (configuration not stated) | 3.0 | 8.2 | 15.9 | -8.5 | 0.3 | 1.1
O=C(N/N=C/c1ccc(C(F)(F)F)cc1)c1ccc(O)cc1 | -0.1 | 3.3 | . | 52.9* | -1.6 | 0.5
CCOC(=O)CN1C(=O)S/C(=C/c2cc(C)n(-c3ccccn3)c2C)C1=O | 1.2 | 2.1 | 10.6 | 27.2 | 0.1 | 0.7
N#CCCN1CCN(S(=O)(=O)c2ccc(S(=O)(=O)N3CCOCC3)cc2)CC1 | 2.0 | 14.5 | 28.1* | -2.1 | 0.0 | 1
COC(=O)c1ccccc1NC(=S)NC(=O)c1cccc2ccccc12 | 1.5 | 5.3 | 58.5* | -8.8 | -13.0 | 1.1
CCN(CC(=O)Nc1ccc(Cl)c(C(F)(F)F)c1)CC(=O)NC1CCS(=O)(=O)C1 (configuration not stated) | 0.5 | 5.8 | . | -1.7 | -0.4 | 1
CC(=O)Nc1ccc2sccc2c1 | 0.0 | 0.2 | . | -4.6 | 0.1 | 1
COc1ccc(C(=O)N2CCN(c3ccc([N+](=O)[O-])c(NCCc4ccc(OC)c(OC)c4)c3)CC2)cc1 | 24.3 | 14.7 | 6.8 | -4.5 | -0.1 | 1
COc1ccc(CCNC(=O)c2ccc(CN3CCC(Cc4ccccc4)CC3)cc2)cc1 | 13.5 | 18.4 | 12.1 | -5.4 | 0.6 | 1.1
N/C(=N\OC(=O)COc1ccc2ccccc2c1Br)c1ccncc1 | -0.8 | 1.9 | . | -4.7 | 0.4 | 1
O=C(Nc1ccc(OC(=O)c2ccco2)cc1)c1ccco1 | 0.6 | 17.8 | 23.6 | 66.3* | 0.3 | 0.3
O=C(Cn1ccc(C(F)(F)F)n1)N=Nc1c(O)[nH]c2ccccc12 | 0.9 | 22.7 | . | -2.3 | 0.9 | 1
CCOc1ccccc1NC(=S)N1CCCc2ccccc21 | -0.2 | 2.1 | . | 3.5 | -1.3 | 1
